Rows were chosen to be rich in hits. Some 1.7% of all compounds tested hit in one or more screens of this group.
Myeloid diff 2 = promotes myeloid progenitor differentiation; AID 624256; calls only at 10 µM; actives 1% (n = 360,000); ER-HoxA9 myeloid progenitors, lysozyme-GFP differentiation, flow cytometry;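 active = normalized GFP-positive differentiation at or above the plate's own cutoff, the solvent-only control mean plus 3 SD; inconclusive = no clear call, values can overlap the other calls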;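 also: cells exposed to compound for four days before flow analysis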
Vif inh = HIV Vif inhibition | HEK293T cells, Vif self-association by quenched fluorescence, imaging, 24 h | inhibition, % at 7.49 µM | actives 0.35% (n = 340,000); in the data active = inhibition above about 50%, passing the limit was not always enough; inconclusive = no clear call, values can overlap the other calls; inactive = below about 31%
T cell HTS = T cell immune modulation candidate | 2C CD8+ T cell-vesicle binding, flow cytometry; active compounds read low | response (vesicle binding), % at 7 µM | actives 0.068% (n = 330,000);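 active = response, share of CD8 T cells binding vesicles, and their 90th percentile fluorescence all below set limits, cut at about 80% in these data, passing the limit was not always enough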;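 also: values below 100% mean blocked vesicle binding to the CD8+ T cells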
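Also added: QL9-peptide-loaded Drosophila micro-vesicles bearing Ld, ICAM-1 and B7-1; Test system: purified 2C TCR transgenic mouse naive CD8+ T cells; Measured by: cytometric PE anti-B7-1 and Alexa647 anti-CD8 signals after 1% paraformaldehyde fixation; Timing: binding step 1.5 h, 37 °C, antibody labelling 20 min, ice.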
DSG3 Ab inh = blocks pemphigus antibody binding to human desmoglein-3; DSG3-coupled beads, scFv-anti-DSG3-GFP binding, flow cytometry; active compounds read low; AID 588358; binding (percent of control), % at 10 µM; actives 0.48% (n = 310,000); P32926;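 active = binding more than 3 SD below its plate's average and above zero; inconclusive = below that plate limit but binding exactly zero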;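 also: hits lower antibody fragment binding to DSG3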
Target sequence (P32926 whole entry, looked up, the tested form may be a part): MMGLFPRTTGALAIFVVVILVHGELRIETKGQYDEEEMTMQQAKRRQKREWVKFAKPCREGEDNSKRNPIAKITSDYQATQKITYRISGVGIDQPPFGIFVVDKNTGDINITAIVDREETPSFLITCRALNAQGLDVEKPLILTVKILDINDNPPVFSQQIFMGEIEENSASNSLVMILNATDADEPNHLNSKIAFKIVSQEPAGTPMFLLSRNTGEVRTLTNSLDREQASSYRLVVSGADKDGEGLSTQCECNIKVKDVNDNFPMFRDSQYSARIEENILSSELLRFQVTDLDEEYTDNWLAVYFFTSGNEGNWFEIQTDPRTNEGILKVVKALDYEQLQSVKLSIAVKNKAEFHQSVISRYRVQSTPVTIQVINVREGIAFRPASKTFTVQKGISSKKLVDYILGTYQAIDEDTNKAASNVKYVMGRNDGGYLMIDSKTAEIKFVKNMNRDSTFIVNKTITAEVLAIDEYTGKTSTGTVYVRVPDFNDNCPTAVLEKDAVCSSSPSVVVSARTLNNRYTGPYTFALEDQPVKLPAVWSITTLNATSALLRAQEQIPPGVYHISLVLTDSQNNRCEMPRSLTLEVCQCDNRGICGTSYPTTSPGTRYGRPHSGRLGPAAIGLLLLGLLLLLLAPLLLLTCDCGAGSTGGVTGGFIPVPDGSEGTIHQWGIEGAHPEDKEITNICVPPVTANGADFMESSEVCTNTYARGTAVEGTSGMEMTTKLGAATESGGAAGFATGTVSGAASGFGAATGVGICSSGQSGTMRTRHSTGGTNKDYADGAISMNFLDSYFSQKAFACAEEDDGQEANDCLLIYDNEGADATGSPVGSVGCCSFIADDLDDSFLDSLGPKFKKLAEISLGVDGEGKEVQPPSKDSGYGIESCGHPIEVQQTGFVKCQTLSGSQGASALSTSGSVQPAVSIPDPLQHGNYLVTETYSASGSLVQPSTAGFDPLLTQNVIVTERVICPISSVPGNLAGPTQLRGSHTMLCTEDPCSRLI
Myeloid diff = myeloid differentiation induction; shares compounds with Myeloid diff 2; ER-HoxA9 myeloid progenitors, GFP/Mac1 double-positive flow; calls only; actives 2% (n = 2,300); AID 651706;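 active = share of green or green-and-red cells above 9 and 9% in run 1 or 4 and 3% in run 2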
GFP autofluor = flagged as fluorescent in myeloid differentiation counter-screen. shares compounds with Myeloid diff 2. ER-HoxA9 myeloid progenitors, no estrogen, GFP autofluorescence flow cytometry; vehicle wells 0%, positive control 100%. fluorescence response, % (test concentration not listed). actives 7.4% (n = 2,300);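 active = over 5% cells positive for green fluorescent reporter, or over 2% positive for both it and APC stain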;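 also: range taken on the double positive population between DMSO and positive control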
* = called active by the depositor; i = inactive; ? = inconclusive; nt = not tested or not shown; + = active, no number.

SMILES | Myeloid diff 2 | Vif inh | T cell HTS | DSG3 Ab inh | Myeloid diff | GFP autofluor
COc1ccc(C(=O)C[n+]2cccc3cc(OC)ccc32)cc1 | nt | nt | 396 | 101 | nt | nt
Cc1ccc(CNC(=O)C(=O)NCC2OCCN2C(=O)c2cccs2)cc1 (configuration not stated) | + | 6 | 146 | 99 | i | 0
CCOC(=O)c1c(C)[nH]c(C)c1C(=O)COC(=O)/C=C/c1ccccc1[N+](=O)[O-] | + | -14 | 419 | nt | i | 0
CN1CCN(c2cc(-c3ccccc3)nc3cc(-c4ccc(F)cc4)nn23)CC1 | i | nt | 172 | 122 | nt | nt
CCCSC1=C(C#N)C(c2cc(OC)ccc2OC)CC(=O)N1 (configuration not stated) | i | nt | i | 103 | i | 1
CC1(C(=O)NS(=O)(=O)C2CC2)CCN(C(=O)c2ccccc2F)C1 (configuration not stated) | i | ? | nt | nt | nt | nt
O=C(O)c1ccc(Nc2ccc([N+](=O)[O-])c3nonc23)cc1 | i | -3 | 260 | 94 | nt | nt
O=C(NC1CCCC1)c1cnc2n(c1=O)CCS2 | i | -5 | 212 | 113 | i | 0
Cc1sc2ncnc(NCCc3ccc(S(N)(=O)=O)cc3)c2c1C | i | ? | 320 | 104 | i | 0
CC(C)(C)c1ccc(C(=O)NCCC(=O)NCc2ccc(F)cc2)cc1 | i | nt | nt | 95 | nt | nt
Cc1ccc(NC(=O)c2cc(-c3ccc(C)o3)nc3ccccc23)cc1 | i | -3 | i | 101 | nt | nt
CC(=O)Nc1cnc(-c2ccccc2O)cn1 | i | 11 | nt | nt | nt | nt
O=C(Cc1cccnc1)N[C@@H]1CC[C@H](CCn2cc(Cc3ccccc3)nn2)O[C@@H]1CO | i | nt | nt | nt | nt | nt
CC(=O)Nc1ccc(OCC(O)Cn2c3ccccc3c3ccccc32)cc1 (configuration not stated) | i | -6 | 191 | 95 | i | 8.5*
Nc1ccccc1C(=O)NNC1=C(C(=O)C(F)(F)F)CCC1 | + | 8 | 334 | 100 | i | 2
COc1ccc(C(=O)Nc2cccc(N(C)S(C)(=O)=O)c2)cc1OC | i | -4 | 349 | 101 | i | 0
C#CCNc1c2c(nc3nnnn13)CCCC2 | i | 10 | 273 | 97 | nt | nt
c1ccc2c(c1)Cn1nc(Cc3nc4c(s3)CCCC4)nc1-2 | i | -9 | 177 | 107 | nt | nt
CN(C)C(=O)C[C@@H]1C=C[C@@H](NC(=O)C2CCC2)[C@@H](CO)O1 | i | nt | nt | nt | nt | nt
OCCN(Cc1ccccc1)Cc1ccc(F)c(F)c1 | i | 8 | 401 | 93 | i | 0
COc1cccc(CNC(=O)C(CCSC)NS(=O)(=O)c2ccc3c(c2)oc(=O)n3C)c1 (configuration not stated) | i | -6 | 154 | 103 | i | 5.8*
O=C(NC1CCCCC1)C(Cc1ccccc1)NS(=O)(=O)c1cccs1 (configuration not stated) | i | 5 | 482 | 100 | i | 1
CC1Nc2ncnc(N3CCN(c4ccccn4)CC3)c2N(Cc2ccccc2)C1=O (configuration not stated) | i | 1 | 268 | 107 | nt | nt
Cc1nnc(SCCn2c(N3CCC(Cc4ccccc4)CC3)nc3c2c(=O)[nH]c(=O)n3C)s1 | nt | nt | 619 | nt | nt | nt
COc1cccc(NC(=O)C2CC(=O)N(C)C(=Nc3cccc(F)c3)S2)c1 (configuration not stated) | i | -4 | 384 | 100 | i | 0
SMILES | Myeloid diff 2 | Vif inh | T cell HTS | DSG3 Ab inh | Myeloid diff | GFP autofluor
COc1ccccc1NC(=S)N(Cc1ccco1)Cc1cc2cc(C)cc(C)c2[nH]c1=O | i | -4 | 143 | 97 | i | 0
Nc1cccn2c(-c3ccc(Cl)cc3)cnc12 | + | 7 | 111 | 104 | i | 0
CN1OC[C@@H]2CN(C(=O)C(C)(C)C)[C@H](c3cccc(-c4ccccc4)c3)C[C@@H]21 | i | nt | nt | 106 | nt | nt
CC(C)C(=O)N(Nc1nc2ccccc2s1)C(=O)C(C)C | + | -2 | 305 | 102 | i | 0
C[C@@H]1CN([C@H](C)CO)C(=O)CCCn2cc(nn2)CO[C@H]1CN(C)S(=O)(=O)c1ccccc1C#N | i | nt | nt | 114 | nt | nt
CC(C)C1C(=O)N(Cc2cn(CC3CCCCC3)nn2)CCS(=O)(=O)N1Cc1ccc(-c2ccc(F)cc2)cc1 (configuration not stated) | i | 1 | nt | 102 | i | 0
CN(C)CC(=O)N[C@@H]1CC[C@@H](CCNS(=O)(=O)c2ccccc2)O[C@@H]1CO | i | nt | nt | nt | nt | nt
COc1ccccc1NC(=O)Nc1c(C)n(C)n(-c2ccccc2)c1=O | i | 3 | 327 | 109 | i | 0
OCCCNc1cc(-c2ccnc(Nc3cccc(Cl)c3)n2)ccn1 | i | -12 | 379 | 101 | i | 0
CCCc1cc(=O)oc2cc(C)cc(OCC(=O)Nc3ccccn3)c12 | i | -5 | 160 | nt | nt | nt
CCC(=O)c1cn([C@@H](CCC(OC)OC)CC(=O)OC(C)(C)C)cc1CC | i | nt | 296 | 106 | nt | nt
Nc1c([N+](=O)[O-])cc2c3c(cccc13)CC2 | i | nt | nt | nt | nt | nt
O=C(Nc1cccc(S(=O)(=O)N2CCCCCC2)c1)c1cncc(Br)c1 | i | -23 | 328 | 91 | i | 0
CC(O)C(NS(=O)(=O)c1ccc(Cl)cc1)C(=O)OCC(=O)c1c[nH]c2ccccc12 (configuration not stated) | i | -3 | 205 | 84 | nt | nt
CNc1ccc(-c2cccc(CO)c2)cn1 | i | 1 | nt | nt | nt | nt
COc1ccc(S(=O)(=O)N2CCc3ccccc32)cc1C(=O)NCC(c1ccco1)N1CCCC1 (configuration not stated) | i | 4 | 0 | 100 | nt | nt
COc1cc(CCC(=O)Nc2ccc(S(=O)(=O)NC3=NCCCCC3)cc2)cc(OC)c1OC | i | -1 | 323 | 106 | i | 0
O=c1[nH]c(SCc2ccccc2)nc2c1sc1ccccc12 | + | 6 | 207 | 89 | i | 0
COCCN(CCOC)Cc1cc(=O)oc2cc(C)cc(C)c12 | i | nt | nt | nt | nt | nt
C[C@H]1COc2cccc(N(C)CCO)c2S(=O)(=O)N1 | i | nt | nt | nt | nt | nt
CCCCc1nn(-c2cc(Cl)ccc2OC)c2c1C(=O)CC(C)(C)C2 | i | -22 | 394 | 103 | i | 1
CCOc1cc(CNc2ccc(Br)cc2)cc(Br)c1OCC(=O)NC(C)(C)C | nt | -4 | 132 | 115 | i | 0
COc1ccc(NC(=O)c2ccc3nccnc3c2)cc1 | i | 6 | 180 | 99 | i | 0
Cc1cc2cc(C(c3nnnn3CC3CCCO3)N3CCCc4ccccc43)c(=O)[nH]c2cc1C (configuration not stated) | i | 4 | nt | 105 | i | 0
O=C(CSc1oc(-c2ccccc2)nc1S(=O)(=O)c1ccc(F)cc1)NCC1CCCO1 (configuration not stated) | i | -1 | 438 | 113 | i | 0
Cc1c(C(=O)Nc2nc3ccccc3[nH]2)cccc1[N+](=O)[O-] | i | -8 | 314 | 98 | nt | nt
NC(=O)c1ccc(NC(=O)Cc2ccc(S(=O)(=O)N3CCCCC3)cc2)cc1 | i | -2 | 335 | 95 | nt | nt
Cc1ccc2nc3c(cc(S(=O)(=O)c4ccccc4)c(=N)n3Cc3ccco3)c(=O)n2c1 | i | 1 | 254 | 90 | nt | nt

Bioassay records as filed in PubChem BioAssay.
